A word on the MIC: it is the lowest concentration found to suppress growth. Lower therefore signals greater potency.

Here are results for 5 compounds from ChEMBL document CHEMBL1250501, “Anti-tubercular agents. Part 5: synthesis and biological evaluation of benzothiadiazine 1,1-dioxide based congeners” (Eur J Med Chem, 2010).

Common to all, as to format: functional
The subject of test [1] is Pseudomonas aeruginosa. As to the kind of experiment: Antibacterial activity against Pseudomonas aeruginosa at 50 ug/ml after 18 hrs by cup plate method. Particulars: for zone of inhibition at 50 µg/mL: read-out: DIZ. Summed up: (§1)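 Agar well diffusion on Mueller-Hinton agar. Inoculum was adjusted to a 0.5 McFarland standard (about […] × 10⁸ CFU/mL) and swabbed over the plate three times, rotating about 60° each time, then the rim was swabbed. Compounds in DMSO went into duplicate 6 mm wells. Plates were incubated at 37 °C for 18 h and inhibition zone diameter read to the nearest mm. DMSO negative control; streptomycin and ciprofloxacin positive controls.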

The subject of test [2] is Staphylococcus epidermidis. The test is described as follows: Antibacterial activity against Staphylococcus epidermidis at 50 ug/ml after 18 hrs by cup plate method. Particulars: for zone of inhibition at 50 µg/mL: read-out: DIZ. Summed up: as §1
For test [3], the system named is Candida albicans. As to the kind of experiment: Antifungal activity against Candida albicans MTCC 227 at 100 ug/ml after 48 hrs by cup plate method. Particulars: MTCC 227, 48 h, read-out: IZ. Summed up: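 Agar well (cup plate) diffusion on potato dextrose agar 39 g/L, with compounds dissolved in DMSO. Plates were incubated at 28 ± 2 °C for 48 h and inhibition zones measured to the nearest mm. Three replicates per treatment. Amphotericin B positive control; solvent control included.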

Test [4] relates to Pseudomonas aeruginosa. As to the kind of experiment: Antibacterial activity against Pseudomonas aeruginosa at 100 ug/ml after 18 hrs by cup plate method. As to conditions: read-out: DIZ. Summed up:
as §1

Test [5] concerns Escherichia coli. The test is described as follows: Antibacterial activity against Escherichia coli at 50 ug/ml after 18 hrs by cup plate method. Particulars: for zone of inhibition at 50 µg/mL: read-out: DIZ. Summed up: as §1
In test [6] the test system is Klebsiella pneumoniae. As to the kind of experiment: Antibacterial activity against Klebsiella pneumoniae at 50 ug/ml after 18 hrs by cup plate method. The method, boiled down:
as §1

Test [7] has as its system Staphylococcus aureus. As to the kind of experiment: Antibacterial activity against Staphylococcus aureus at 50 ug/ml after 18 hrs by cup plate method. Particulars: for zone of inhibition at 50 µg/mL: read-out: DIZ. Summed up:
as §1

For test [8], the system named is Klebsiella pneumoniae. As to the kind of experiment: Antibacterial activity against Klebsiella pneumoniae at 100 ug/ml after 18 hrs by cup plate method. Particulars: read-out: DIZ. Summed up:
as §1

Test [9] deals with Bacillus subtilis. As to the kind of experiment: Antibacterial activity against Bacillus subtilis at 100 ug/ml after 18 hrs by cup plate method. As to conditions: read-out: DIZ. Summed up: as §1
The test system of test [10] is Bacillus subtilis. As to the kind of experiment: Antibacterial activity against Bacillus subtilis at 50 ug/ml after 18 hrs by cup plate method. The method, boiled down:
as §1

Test [11] has as its system Staphylococcus epidermidis. The test is described as follows: Antibacterial activity against Staphylococcus epidermidis at 100 ug/ml after 18 hrs by cup plate method. Particulars: read-out: DIZ. Summed up:
as §1

Test [12] deals with Escherichia coli. The test is described as follows: Antibacterial activity against Escherichia coli at 100 ug/ml after 18 hrs by cup plate method. Particulars: read-out: DIZ. The method, boiled down: as §1
In test [13] the test system is Candida albicans. The test is described as follows: Antifungal activity against Candida albicans MTCC 227 at 50 ug/ml after 48 hrs by cup plate method. The method, boiled down: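 Agar well (cup plate) diffusion on potato dextrose agar 39 g/L. Compounds dissolved in DMSO and loaded into 6 mm wells. Incubated at 28 ± 2 °C for 48 h. Inhibition zone diameter measured to the nearest millimetre, three replicates per treatment. DMSO solvent as negative control, amphotericin B as positive control.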

Test [14] deals with Staphylococcus aureus. The test is described as follows: Antibacterial activity against Staphylococcus aureus at 100 ug/ml after 18 hrs by cup plate method. As to conditions: read-out: DIZ. The method, boiled down: as §1
Test [15] relates to Mycobacterium tuberculosis. As to the kind of experiment: Antimycobacterial activity against Mycobacterium tuberculosis H37Rv after 3 to 4 weeks by broth microdilution assay. Summed up:
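MIC by broth microdilution on compounds active in a single-concentration primary screen. Plates incubated 3–4 weeks at 37 °C in a CO₂ incubator. Wells read visually for absence of growth turbidity.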
(In general: In broth dilution the organism is exposed to a series of concentrations in liquid medium.)

Converted amounts (≈) assume the structure as drawn. The source made the active and inactive calls. The rule behind the calls is not given here.

On to `CCN1C(N2CCN(Cc3ccc([N+](=O)[O-])s3)CC2)=NS(=O)(=O)c2ccccc21`, for which the “diameter of the inhibition zone (DIZ)” value with Pseudomonas aeruginosa [1], in the test with Escherichia coli [5], with Klebsiella pneumoniae [6] and with Bacillus subtilis [10] was “inactive” in each case. Also, the results for the zone of inhibition at 50 µg/mL (in [2]; in the test on Staphylococcus aureus [7]) were 12 mm and 10 mm, respectively. In addition, the zone of inhibition at 100 µg/mL in the test with Candida albicans [3] was determined as 14 mm; in the test with Pseudomonas aeruginosa [4], 11 mm; with Klebsiella pneumoniae [8], 14 mm; with Bacillus subtilis [9], 16 mm; in [11], 18 mm; in the test on Escherichia coli [12] it was 15 mm. In the test on Staphylococcus aureus [14], the zone of inhibition at 100 µg/mL was 11 mm. Moreover, in the test with Candida albicans [13], the “inhibition zone (IZ)” value is “inactive”. This compound displayed an MIC in test [15] of 4 µg/mL (≈ 9.18 µM).

Take `O=[N+]([O-])c1ccc(CN2CCN(C3=NS(=O)(=O)c4ccccc4N3c3ccccc3)CC2)o1`: the zone of inhibition at 50 µg/mL came out at 10 mm in the test on Pseudomonas aeruginosa [1], 15 mm in test [2], 14 mm with Escherichia coli [5] and 14 mm with Staphylococcus aureus [7]. Moreover, the zone of inhibition at 100 µg/mL in the test with Candida albicans [3] came out at 11 mm; in the test on Pseudomonas aeruginosa [4], 15 mm; with Klebsiella pneumoniae [8], 15 mm; with Bacillus subtilis [9], 19 mm; in test [11], 20 mm; with Escherichia coli [12] it was 20 mm. Besides, the zone of inhibition at 100 µg/mL in the test on Staphylococcus aureus [14] was 15 mm. Further, the “diameter of the inhibition zone (DIZ)” value in the test with Klebsiella pneumoniae [6] and with Bacillus subtilis [10] was “inactive” each time. Further, the “inhibition zone (IZ)” value in the test with Candida albicans [13] is “inactive”. Besides, inhibition of growth in test [15] (MIC) required 2 µg/mL (≈ 4.28 µM).

For the compound `O=C(c1ccc([N+](=O)[O-])o1)N1CCN(C2=NS(=O)(=O)c3ccccc3N2c2ccccc2)CC1`, the zone of inhibition at 50 µg/mL is 10 mm in the test with Pseudomonas aeruginosa [1]; 10 mm in test [2]; 10 mm in the test on Escherichia coli [5]; 10 mm in the test on Candida albicans [13] (MTCC 227, 48 h, read-out: IZ). The zone of inhibition at 100 µg/mL in the test with Candida albicans [3] was determined as 17 mm; with Pseudomonas aeruginosa [4], 16 mm; in the test on Klebsiella pneumoniae [8], 11 mm; with Bacillus subtilis [9], 19 mm; in [11], 17 mm; in the test on Escherichia coli [12], 20 mm. In addition, in the test with Staphylococcus aureus [14], the zone of inhibition at 100 µg/mL amounted to 15 mm. The “diameter of the inhibition zone (DIZ)” value with Klebsiella pneumoniae [6], in the test with Staphylococcus aureus [7] and in the test with Bacillus subtilis [10] was “inactive” each time. Besides, the MIC in [15] was > 16 µg/mL.

With `O=[N+]([O-])c1ccc(CN2CCN(C3=NS(=O)(=O)c4ccccc4N3c3ccccc3)CC2)s1`, the “diameter of the inhibition zone (DIZ)” value (in the test on Pseudomonas aeruginosa [1]; in test [2]; with Escherichia coli [5]; with Klebsiella pneumoniae [6]; in the test on Bacillus subtilis [10]) was “inactive” in each case. Also, the zone of inhibition at 100 µg/mL in the test on Candida albicans [3] is 12 mm; with Pseudomonas aeruginosa [4], 12 mm; in the test with Klebsiella pneumoniae [8] it was 13 mm; in the test with Bacillus subtilis [9], 14 mm; in test [11], 14 mm; in the test with Escherichia coli [12], 16 mm. The zone of inhibition at 100 µg/mL with Staphylococcus aureus [14] stood at 12 mm. Besides, the zone of inhibition at 50 µg/mL in the test on Staphylococcus aureus [7] worked out at 9 mm. Moreover, the “inhibition zone (IZ)” value in the test with Candida albicans [13] was “inactive”. Besides, the MIC in test [15] was > 16 µg/mL.

Consider `CN[C@@H]1[C@H](O[C@H]2[C@H](O[C@H]3[C@H](O)[C@@H](O)[C@H](N=C(N)N)[C@@H](O)[C@@H]3N=C(N)N)O[C@@H](C)[C@]2(O)C=O)O[C@@H](CO)[C@H](O)[C@H]1O` [STREPTOMYCIN], for which the zone of inhibition at 50 µg/mL with Pseudomonas aeruginosa [1] came to 29 mm; in test [2] it was 18 mm; in the test on Escherichia coli [5], 21 mm; with Klebsiella pneumoniae [6] (read-out: DIZ), 22 mm; in the test on Staphylococcus aureus [7], 22 mm; in the test on Bacillus subtilis [10] (read-out: DIZ), 17 mm. The “inhibition zone (IZ)” value in the test on Candida albicans [13] is “inactive”.
